An excerpt weighted towards active compounds, which were near 5.2% of everything screened.
EBNA-1 inh: blocks EBNA-1 binding to DNA; EBNA-1 DNA binding, fluorescence polarization; inhibition, % at 14.8 µM; actives 0.34% (n = 300,000); in the data active = inhibition above about 28%
ZTA counter: blocks Epstein-Barr virus ZTA, an EBNA-1 counter-screen; P03206; ZTA-DNA binding, fluorescence polarization; inhibition, % at 11 µM; actives 0.15% (n = 320,000); AID 2234; in the data active = inhibition above about 33%
Target sequence (P03206 whole entry, looked up): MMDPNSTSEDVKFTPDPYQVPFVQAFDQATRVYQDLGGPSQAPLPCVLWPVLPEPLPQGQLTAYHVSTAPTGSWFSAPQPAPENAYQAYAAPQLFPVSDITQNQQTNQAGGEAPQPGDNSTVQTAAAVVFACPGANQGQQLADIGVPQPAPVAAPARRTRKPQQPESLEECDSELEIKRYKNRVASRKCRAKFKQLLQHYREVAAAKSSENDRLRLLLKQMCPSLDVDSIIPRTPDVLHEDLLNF
core dimer inh: blocks dimerization of HCV core protein; TR-FRET GST/Flag-core106 dimerization, 1536-well; inhibition, % at 5 µM; actives 0.33% (n = 300,000);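 active = inhibition above the mean of all tested compounds plus 3 SD, set per screening campaign, cut at about 45% in these data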
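System: GST/Flag-tagged HCV core106 proteins. Incubation: compound-protein-antibody incubation 4 h at 22.5 °C. Technique: HTRF with 340 nm excitation, 617/671 nm emission. Medium: KF-containing HEPES buffer, pH 7.45, DTT, CHAPS, BSA. Read-out: inhibition (%) from 671 over 617 nm ratio. Also added: Eu(K)-anti-GST 90 ng/mL plus XL665-anti-Flag 1 µg/mL.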
HCV NS3 hel inh: inhibitors of Hepatitis C virus NS3 helicase; actives 0.56% (n = 290,000); NS3 helicase DNA unwinding, Cy5 molecular beacon fluorescence; inhibition, % at 10.9 µM;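 active = inhibition above the mean of all tested compounds plus 3 SD, set per campaign, cut at about 35% in these data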;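 also: 0% = DMSO wells and 100% = thioflavine S control wells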
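Measured by: Cy5 fluorescence, 0 and 60 min reads / Assay system: NS3 helicase fragment of HCV / Control set: low DMSO, high thioflavine S at 110 µM / Times: 1 h reaction at 25 °C, ATP-initiated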
ALR H2O2 inh: blocks human ALR sulfhydryl oxidase activity; P55789; AID 485317; purified ALR, DTT oxidation, H2O2 HRP-luminol luminescence; inhibition, % (no concentration beside the values); actives 3.8% (n = 290,000);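 active = mean replicate inhibition above about 79%, with every replicate also reaching it, limit read from the data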
M18AAP inhibitor: blocks P. falciparum M18 aspartyl aminopeptidase. recombinant PfM18AAP, H-Glu-NHMec fluorogenic cleavage. AID 1822. actives 1.2% (n = 290,000). inhibition, % at 7.35 µM;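 active = inhibition above the campaign mean inhibition over all tested compounds plus 3 SD, cut at about 28% in these data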;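 also: 0% = plate median of test compound wells and 100% = 2 mM ZnCl2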
* marks the source's active call; other numbers are inactive results; . = not tested or not shown.

SMILES	EBNA-1 inh	ZTA counter	core dimer inh	HCV NS3 hel inh	ALR H2O2 inh	M18AAP inhibitor
CN(CC(=O)Nc1ccc(Cl)cc1)C(=O)CNC(=O)c1ccc(Br)o1	15	5	1	.	.	.
Cc1ccc2c(c1)c1c(n2CC(O)CNC2CCCCC2)CCCC1 (stereo not given)	5	4	-11	-50	99*	4
Cc1ccc(N(Cc2cc(=O)[nH]c3ccccc23)C(=O)CCl)c(C)c1	6	15	21	3	55	9
CN(C)S(=O)(=O)NC(=O)C1=C(N2CCCC2)COC1=O	.	.	.	.	-2	.
Cc1ccc(C(C(=O)NC2CCCCC2)N(Cc2ccccc2)C(=O)Cc2c[nH]c3ccccc23)o1 (stereo not given)	-13	7	17	-10	-1	-8
CCCCOC(=O)Nc1ccc(N(C)C)cc1	3	6	-8	10	99*	-20
CCOc1ccc(NC(=O)Nc2ccc3c(c2)nnn3C)cc1	7	10	6	5	99*	2
COCCCn1c(=O)/c(=C\c2ccccc2OC(F)F)s/c1=C(/C#N)C(=O)NCCOC	-6	-19	-2	-1	-6	1
O=C(CSc1nnc(CNC(=O)c2ccco2)o1)Nc1ccc(Br)cc1	2	-1	3	2	99*	1
Cc1cc(C)n(Cc2ccc(C(=O)O)cc2)n1	9	2	-3	-2	-3	-14
COc1ccc(CCNC(=O)c2cc(-c3ccc(Cl)c(Cl)c3)oc2C)cc1	-2	-6	0	7	35	2
C/C(=N/NS(=O)(=O)c1cc(C)ccc1C)c1ccncc1	7	-10	0	21	-2	31*
CCCN1C(=O)c2cc(C(=O)NC3CCCCCC3)ccc2C1O (stereo not given)	1	-13	-1	2	96*	8
Cc1cn(C2CC(OC(=O)C(C)C)C(CO)O2)c(=O)[nH]c1=O (stereo not given)	.	2	.	.	.	.
Cc1ccc(C)c(N(CC(=O)N2CCCC2)S(C)(=O)=O)c1	6	1	-5	13	-5	0
COc1ccc(Nc2c3c(nc4ccccc24)CCC3)cc1	-8	-7	-16	-2	99*	9
CCN(CC)c1ccc(NC(=O)CSc2ccsc2[N+](=O)[O-])c(C)c1	-3	6	49*	15	93*	10
COc1ccc(C=NNC(=O)c2ccccc2NS(=O)(=O)c2cccs2)cc1O	.	.	.	.	66	.
Cc1cc(C)c(NC(=O)CNC(=O)[C@@H]2CCCN2C(=O)c2cccs2)c(C)c1	.	-2	.	.	-1	.
O=C(CN1CCCCC1)NNc1nc(-c2ccccc2)c2cc(Br)ccc2n1	-3	-2	1	-13	90*	1
Cc1nc2c3ccccc3nc(NNC(=O)CCC(=O)N3CCN(c4ccc(F)cc4)CC3)n2n1	1	-8	-15	8	90*	9
CCOC(=O)/C=c1\s/c(=C\c2sccc2C)c(=O)n1CC(=O)NCc1ccc(C)cc1	8	-12	-1	6	-3	1
CCC(=O)NC(=S)Nc1ccc(NC(=O)COc2ccc(Cl)c(C)c2)cc1	14	10	-2	-1	2	-15
O=C(c1ccc(NC(=O)C(c2ccccc2)c2ccccc2)cc1)c1ccc(C(=O)O)c(C(=O)O)c1	-5	-14	12	25	94*	-1
Cc1ccc(C2(C)NC(=O)N(CC(=O)N3CCN(C(=O)c4cccs4)CC3)C2=O)cc1 (stereo not given)	.	-4	.	.	.	.
SMILES	EBNA-1 inh	ZTA counter	core dimer inh	HCV NS3 hel inh	ALR H2O2 inh	M18AAP inhibitor
Cc1ccccc1N=Cc1cccc(O)c1O	-8	-2	-3	11	-87	30*
CNC(=O)COC(=O)/C=C/c1nc2ccccc2s1	-3	4	-2	-5	.	-5
NCC(O)CN(c1ccccc1)c1ccccc1 (stereo not given)	6	10	-4	-8	99*	-4
Cc1nnc(NC(=O)CSc2nnc(Cc3cccn3C)n2CCc2ccccc2)s1	2	9	1	17	8	7
O=[N+]([O-])c1ccccc1Nc1cccnc1	-7	1	-7	.	42	.
CCOc1cccc2sc(NC(=O)CC)nc12	6	9	6	14	3	6
